Assay results gathered from unrelated publications.
Protocols differ between the studies behind these lines.
Observed: cell growth or viability

| SMILES | cell line | technique | concentration | time | quantity | result |
| --- | --- | --- | --- | --- | --- | --- |
| Cc1n[nH]c2ccc3nc(-c4ccc(C(=O)NCCN(C)C)cc4)c4c(c3c12)CCCCC4 | NOMO-1 |  |  | 72 h | GI50 | 3080 nM |
| COc1ccc(NC(=O)Nc2cccc(-c3cn(Cc4ccc(Br)cc4)nn3)c2)cc1 | MCF7 | CCK-8 | 50 µM | 72 h | viability | 98.4% |
| O=C(C[C@@H](C(F)F)n1ccc(F)n1)N1CCC(O)(Cn2cnc3c(cnn3-c3ccc(F)cc3)c2=O)CC1 | CAPAN-1 | SRB | 9.145 nM | 5 days | viability | 94.6% |
| COc1ccc(NC(=O)Nc2cccc(-c3cn(Cc4ccc(C)cc4)nn3)c2)cc1 | MCF7 | CCK-8 | 50 µM | 48 h | viability | 104% |
| O=C(Nc1ccc(Cl)cc1)Nc1ccc(-c2cn(Cc3ccc(Cl)cc3)nn2)cc1 | MCF7 | CCK-8 | 50 µM | 48 h | viability | 94.6% |
| Cc1n[nH]c2ccc3nc(-c4ccc(C(=O)NCCN(C)C)cc4F)c4c(c3c12)CCCCC4 | NOMO-1 |  |  | 72 h | GI50 | 2730 nM |
| COc1ccc2/c(=N/c3ccccc3NC(=O)CN)cc(-c3ccc4c(c3)OCCO4)oc2c1 | MCF7 | CCK-8 | 1 µM |  | inhibition | 9.77% |
| O=C(Nc1ccc(-c2cn(Cc3ccc(Br)cc3)nn2)cc1)Nc1ccccc1Br | MCF7 | CCK-8 | 50 µM | 72 h | viability | 103% |
| O=C(Nc1ccccc1/N=c1\cc(-c2ccc3c(c2)OCCO3)oc2cc(F)ccc12)N1CCOCC1 | MCF7 | CCK-8 | 1 µM |  | inhibition | 16.7% |
| Cc1ccccc1Cn1cc(-c2cccc(NC(=O)Nc3ccc(F)cc3)c2)nn1 | MCF7 | CCK-8 | 50 µM | 48 h | viability | 100% |
| COc1ccc2/c(=N/c3ccccc3NC(=O)[C@@H](N)C(C)(C)C)cc(-c3ccc4c(c3)OCO4)oc2c1 | MCF7 | CCK-8 | 1 µM |  | inhibition | 14.2% |
| CN(C)CCNC(=O)c1ccc(-c2nc3ccc4[nH]ncc4c3c3c2CCCCC3)c(F)c1 | NOMO-1 |  |  | 72 h | GI50 | 1330 nM |
| COc1ccc(NC(=O)Nc2cccc(-c3cn(Cc4ccc(Cl)cc4)nn3)c2)cc1 | MCF7 | CCK-8 | 50 µM | 72 h | viability | 104% |
| NCCC(=O)Nc1ccccc1/N=c1\cc(-c2ccc3c(c2)OCO3)oc2ccccc12 | MCF7 | CCK-8 | 1 µM |  | inhibition | -5.6% |
| C[C@H](Nc1ccc2c(c1)OCCn1cc(N3C(=O)OC[C@H]3C(F)F)nc1-2)C(N)=O | HCC1954 | ATP luminescence |  | 5 days | EC50 | 155 nM |
| COCCC(=O)Nc1ccccc1/N=c1\cc(-c2ccc3c(c2)OCO3)oc2ccccc12 | MCF7 | CCK-8 | 1 µM |  | inhibition | 9.24% |
| Cc1n[nH]c2ccc3nc(-c4ccc(C(=O)NCCN(C)C)cc4)c4c(c3c12)CCCC4 | NOMO-1 |  |  | 72 h | GI50 | 1060 nM |
| COc1ccc2/c(=N/c3ccccc3NC(=O)[C@H](C)N)cc(-c3ccc4c(c3)OCCO4)oc2c1 | MCF7 | CCK-8 | 1 µM |  | inhibition | 8.55% |
| CCc1nc(C(N)=O)c(Nc2ccc(N3CCC(N4CCN(C)CC4)CC3)c(OC)c2)nc1NC1CCOCC1 | NOMO-1 |  |  | 72 h | GI50 | 2540 nM |
| COc1ccc2/c(=N/c3ccccc3NC(=O)[C@@H](N)C(C)(C)C)cc(-c3ccc4c(c3)OCCO4)oc2c1 | MCF7 | CCK-8 | 1 µM |  | inhibition | 8.1% |
| O=C(Nc1ccc(Cl)cc1)Nc1cccc(-c2cn(Cc3cccc(Cl)c3)nn2)c1 | MCF7 | CCK-8 | 50 µM | 72 h | viability | 70.5% |
